Entries after “also recorded” stand apart in the source; their conditions may differ.
What was measured:
[1] = tested on: locomotor activity; assay: Locomotor activity test; format: in vivo, mouse
[2] = tested on: anxiety; assay: Light/dark cycle test; format: in vivo, mouse
[3] = via hepatic enzymes; ref unpublished results; cited from earlier work
[4] = tested on: anxiety; details: cited from earlier work; for Anti-conflict effect / Effect on non-suppressed responding / response rates: dose range 0.1 to 10 mg/kg
[5] = ref Bristol-Myers Squibb, unpublished results of Phase I trials; cited from earlier work
[6] = cited from earlier work
[7] = ref Mithridion, unpublished results; cited from earlier work
[8] = Metabolic stability using pooled human liver microsomes; format: in vitro ADME; details: 1 and 10 μM, up to 60 min
[9] = tested on: neuropathic and inflammatory pain; details: cited from earlier work
[10] = molecular target: α1β3γ2 GABAA receptors (Rattus norvegicus, UniProt P18508+P62813); assay: Two-electrode voltage clamp, stimulation of GABA EC3 currents in Xenopus oocytes; format: cell-based
How it was run: (§1)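 Xenopus oocytes were injected with rat β3 and γ2 cDNAs plus α1, α2, α3 or α5. Follicle layers were removed 36 h later. Two-electrode voltage clamp was done at −60 mV and room temperature in XR buffer (pH 7.4, 5 mM HEPES). Test compound (0.1% DMSO final) was preapplied for 30 s, then coapplied with EC3 GABA until peak, with washes of up to 15 min. Curves were fitted to a four-parameter logistic.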

[11] = molecular target: α2β3γ2 GABAA receptors (Rattus norvegicus, UniProt P18508+P23576); assay: as above; format: cell-based; details: 100 nM
How it was run: as §1

[12] = molecular target: α5β3γ2 GABAA receptors (Rattus norvegicus, UniProt P18508+P19969); assay: as above; format: cell-based
How it was run: as §1

[13] = molecular target: α3β3γ2 GABAA receptors (Rattus norvegicus, UniProt P18508+P20236); assay: as above; format: cell-based; details: dose-response curves
How it was run: as §1

[14] = positive control, 3 mg/kg, i.p.

Sequence of α3β3γ2 GABAA receptors (P20236 29-493): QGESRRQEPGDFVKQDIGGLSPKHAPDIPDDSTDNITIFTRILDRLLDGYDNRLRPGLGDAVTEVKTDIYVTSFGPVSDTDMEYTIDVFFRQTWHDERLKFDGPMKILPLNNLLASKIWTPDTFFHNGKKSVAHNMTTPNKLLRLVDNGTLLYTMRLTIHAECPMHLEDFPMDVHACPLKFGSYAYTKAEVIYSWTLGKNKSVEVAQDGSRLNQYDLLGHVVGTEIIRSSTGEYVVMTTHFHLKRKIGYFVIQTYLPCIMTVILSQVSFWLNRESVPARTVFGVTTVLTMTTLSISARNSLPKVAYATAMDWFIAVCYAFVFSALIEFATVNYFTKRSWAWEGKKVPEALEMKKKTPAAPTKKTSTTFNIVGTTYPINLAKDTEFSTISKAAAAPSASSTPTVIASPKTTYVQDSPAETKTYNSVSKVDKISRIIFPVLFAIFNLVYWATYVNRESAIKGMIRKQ
Sequence of α3β3γ2 GABAA receptors (P63079 26-473 partner): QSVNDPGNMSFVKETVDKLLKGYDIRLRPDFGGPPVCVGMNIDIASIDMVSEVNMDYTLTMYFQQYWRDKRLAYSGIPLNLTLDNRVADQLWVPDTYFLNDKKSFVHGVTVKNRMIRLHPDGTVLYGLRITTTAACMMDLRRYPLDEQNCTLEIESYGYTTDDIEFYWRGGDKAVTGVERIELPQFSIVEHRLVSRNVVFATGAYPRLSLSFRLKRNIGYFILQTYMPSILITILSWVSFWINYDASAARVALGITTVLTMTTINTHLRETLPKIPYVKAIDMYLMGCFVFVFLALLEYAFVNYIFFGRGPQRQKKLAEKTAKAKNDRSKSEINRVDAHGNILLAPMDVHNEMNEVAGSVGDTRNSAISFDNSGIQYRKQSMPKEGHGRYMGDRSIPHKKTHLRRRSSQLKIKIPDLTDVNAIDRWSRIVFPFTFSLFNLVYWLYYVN
Sequence of α3β3γ2 GABAA receptors (P18508 39-466): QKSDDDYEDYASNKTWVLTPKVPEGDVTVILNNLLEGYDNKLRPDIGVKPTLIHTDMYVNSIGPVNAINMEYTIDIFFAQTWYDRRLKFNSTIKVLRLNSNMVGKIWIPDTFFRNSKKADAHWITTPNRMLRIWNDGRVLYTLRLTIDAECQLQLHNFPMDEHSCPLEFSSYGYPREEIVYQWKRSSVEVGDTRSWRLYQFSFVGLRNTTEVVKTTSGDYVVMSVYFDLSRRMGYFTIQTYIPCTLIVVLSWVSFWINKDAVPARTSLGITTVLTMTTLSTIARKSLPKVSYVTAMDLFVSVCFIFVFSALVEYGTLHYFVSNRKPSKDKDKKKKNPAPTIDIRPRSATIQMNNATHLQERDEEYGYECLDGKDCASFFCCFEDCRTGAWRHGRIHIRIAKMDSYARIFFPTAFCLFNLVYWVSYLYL
Sequence of α1β3γ2 GABAA receptors (P62813 28-455): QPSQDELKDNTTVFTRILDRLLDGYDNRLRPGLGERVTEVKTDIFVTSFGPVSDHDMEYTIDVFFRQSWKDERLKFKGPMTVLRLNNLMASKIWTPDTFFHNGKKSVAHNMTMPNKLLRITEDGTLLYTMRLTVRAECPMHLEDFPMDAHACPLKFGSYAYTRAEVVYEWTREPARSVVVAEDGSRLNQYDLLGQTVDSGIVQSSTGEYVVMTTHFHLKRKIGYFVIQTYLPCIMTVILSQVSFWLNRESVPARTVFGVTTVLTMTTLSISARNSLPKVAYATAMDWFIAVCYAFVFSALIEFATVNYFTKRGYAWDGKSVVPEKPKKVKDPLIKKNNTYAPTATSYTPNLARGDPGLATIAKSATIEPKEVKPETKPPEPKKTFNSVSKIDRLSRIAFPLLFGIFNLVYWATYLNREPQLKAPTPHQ
Sequence of α1β3γ2 GABAA receptors (P63079 26-473 partner): as the sequence (P63079 26-473 partner) above
Sequence of α1β3γ2 GABAA receptors (P18508 39-466): as the sequence (P18508 39-466) above
Sequence of α5β3γ2 GABAA receptors (P19969 32-464 limits assumed): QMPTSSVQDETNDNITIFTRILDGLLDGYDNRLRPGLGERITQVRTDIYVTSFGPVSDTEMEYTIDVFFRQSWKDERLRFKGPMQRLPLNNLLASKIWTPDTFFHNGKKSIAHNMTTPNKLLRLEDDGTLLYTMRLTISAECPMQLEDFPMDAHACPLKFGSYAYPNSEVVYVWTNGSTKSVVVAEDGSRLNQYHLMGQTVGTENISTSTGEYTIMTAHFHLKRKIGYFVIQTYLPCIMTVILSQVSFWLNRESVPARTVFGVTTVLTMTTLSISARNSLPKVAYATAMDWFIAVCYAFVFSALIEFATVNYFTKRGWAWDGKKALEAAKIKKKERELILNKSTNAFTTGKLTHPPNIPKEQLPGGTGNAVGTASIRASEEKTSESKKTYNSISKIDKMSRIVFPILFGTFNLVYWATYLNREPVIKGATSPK
Sequence of α5β3γ2 GABAA receptors (P63079 26-473 partner): as the sequence (P63079 26-473 partner) above
Sequence of α5β3γ2 GABAA receptors (P18508 39-466): as the sequence (P18508 39-466) above
Sequence of α2β3γ2 GABAA receptors (P23576 29-451): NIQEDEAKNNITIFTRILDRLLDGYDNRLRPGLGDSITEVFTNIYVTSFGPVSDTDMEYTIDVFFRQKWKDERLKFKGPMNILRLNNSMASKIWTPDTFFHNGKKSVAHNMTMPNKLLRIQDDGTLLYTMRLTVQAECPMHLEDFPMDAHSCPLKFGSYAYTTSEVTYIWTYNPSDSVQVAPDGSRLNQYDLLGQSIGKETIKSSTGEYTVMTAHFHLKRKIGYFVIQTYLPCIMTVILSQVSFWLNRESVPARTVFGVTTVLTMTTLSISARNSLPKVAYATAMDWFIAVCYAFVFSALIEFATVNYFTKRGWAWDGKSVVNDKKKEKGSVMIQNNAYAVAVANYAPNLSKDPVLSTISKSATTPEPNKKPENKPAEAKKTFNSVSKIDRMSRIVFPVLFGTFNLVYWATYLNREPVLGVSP
Sequence of α2β3γ2 GABAA receptors (P63079 26-473 partner): as the sequence (P63079 26-473 partner) above
Sequence of α2β3γ2 GABAA receptors (P18508 39-466): as the sequence (P18508 39-466) above

CN1C(=O)CN=C(c2ccccc2)c2cc(Cl)ccc21 [Diazepam, reference compound]
Locomotor activity vs vehicle [1, 14]: significantly reduced locomotor activity | Anxiolytic activity (time spent in the lighted area vs vehicle) [2, 14]: significantly anxiolytic

C#Cc1ccc2c(c1)C(c1ccccc1)=NCc1c(C(=O)OCC)ncn1-2 [compound 1]
Metabolic transformation in human liver, in words [3]: largely transformed into the inactive metabolite XHe-II-053-acid (4) | Side effects, in words [4]: lacked sedative, ataxic, muscle relaxant and amnestic side effects | Anti-conflict effect [4]: anti-conflict effect | Effect on non-suppressed responding / response rates [4]: without producing diazepam-like alterations | Safety in humans [5]: safe in humans | Preclinical safety and efficacy, in words [6]: safe and effective | Stability in human tissues, in words [7]: stable in human blood, plasma, brain and kidney

C#Cc1ccc2c(c1)C(c1ccccn1)=NCc1c(C(=O)OCC)ncn1-2 [compound 2]
Metabolic stability on human liver microsomes, in words [8]: minimal metabolism | Side effects, in words [4]: lacked sedative, ataxic, muscle relaxant and amnestic side effects | Anti-conflict effect [4]: anti-conflict effect | Effect on non-suppressed responding / response rates [4]: without producing diazepam-like alterations | Tolerance development (analgesic activity, chronic versus acute treatment) ([9]; 9-day chronic treatment period): no loss of analgesic activity | Sedation and motor impairment ([9]; at doses producing maximal antihyperalgesia): devoid of sedation and motor impairment

C#Cc1ccc2c(c1)C(c1ccccc1F)=NCc1c(C(=O)OCC)ncn1-2 [compound 3]
Metabolic stability on human liver microsomes, in words [8]: underwent biotransformation almost quantitatively; also recorded: not very stable | Anti-conflict effect [4]: robust anti-conflict effect | Effect on non-suppressed responding / response rates [4]: some reduction in response rates at the highest dose tested

C#Cc1ccc2c(c1)C(c1ccccc1)=NCc1c(C(=O)O)ncn1-2 [compound 4]
Metabolic stability on human liver microsomes, in words [8]: did not exhibit any metabolism

C#Cc1ccc2c(c1)C(c1ccccn1)=NCc1c(C(=O)O)ncn1-2 [compound 5]
Metabolic stability on human liver microsomes, in words [8]: did not exhibit any metabolism

C#Cc1ccc2c(c1)C(c1ccccc1)=NCc1c(C(=O)NC)ncn1-2 [compound 6, 8-Ethynyl-N-methyl-6-phenyl-4H-benzo-[f]-imidazo-[1,5-a]-[1,4]-diazepine-3-carboxamide]
Metabolic stability on human liver microsomes, in words [8]: decreased rate of metabolism; also recorded: much more stable on human liver microsomes than 1 | Efficacy, in words ([10]; 100 nM): very weak agonistic effects | Efficacy, in words ([10]; higher concentration): antagonist | Efficacy, in words [11]: very weak agonistic effects | Efficacy, in words ([12]; 100 nM): very weak agonistic effects | Efficacy, in words ([12]; higher concentration): antagonist

C#Cc1ccc2c(c1)C(c1ccccn1)=NCc1c(C(=O)NC)ncn1-2 [compound 7, 8-Ethynyl-N-methyl-6-(pyridine-2-yl)-4H-benzo-[f]-imidazo-[1,5-a]-[1,4]-diazepine-3-carboxamide]
Metabolic stability on human liver microsomes, in words [8]: much more stable on human liver microsomes than 1 | Relative potency, in words [13]: relatively less potent than 8

C#Cc1ccc2c(c1)C(c1ccccc1F)=NCc1c(C(=O)NC)ncn1-2 [compound 8, 8-Ethynyl-N-methyl-6-(2-fluorophenyl)-4H-benzo-[f]-imidazo-[1,5-a]-[1,4]-diazepine-3-carboxamide]
Metabolic stability on human liver microsomes, in words [8]: significantly more stable than the corresponding ethyl ester analog 3

C#Cc1ccc2c(c1)C(c1ccccc1)=NCc1c(-c3nc(C(C)C)no3)ncn1-2 [compound 11]
Metabolic stability on human liver microsomes, in words [8]: significantly more stable than 1 and 2 respectively; also recorded: much more stable on human liver microsomes than 1 | Locomotor activity vs vehicle ([1]; 10 and 100 mg/kg): significantly increased locomotor activity | Sedation / ataxia, in words ([1]; 10 and 100 mg/kg): devoid of sedative properties; also recorded: no effects from either ataxia or sedation; also recorded: no sedative properties | Anxiolytic activity (time spent in the lighted area vs vehicle) ([2]; 10 and 100 mg/kg): significant anxiolytic activity

C#Cc1ccc2c(c1)C(c1ccccn1)=NCc1c(-c3nc(C(C)C)no3)ncn1-2 [compound 12, 5-(8-Ethynyl-6-(pyridin-2-yl)-4H-benzo-[f]-imidazo-[1,5-a]-[1,4]-diazepine-3-yl)-3-isopropyl-1,2,4-oxadiazole]
Metabolic stability on human liver microsomes, in words [8]: significantly more stable than 1 and 2 respectively | Relative potency, in words [13]: far less potent than 6 and 11
